{
  "source": "ChEMBL document CHEMBL4038327",
  "about": "“Inhibitory Kappa B Kinase α (IKKα) Inhibitors That Recapitulate Their Selectivity in Cells against Isoform-Related Biomarkers” (J Med Chem, 2017)",
  "key": {"[1]": {"biological_target": "T1, Inhibitor of nuclear factor kappa-B kinase subunit beta (Homo sapiens, UniProt O14920)", "T1 sequence (O14920 whole entry)": "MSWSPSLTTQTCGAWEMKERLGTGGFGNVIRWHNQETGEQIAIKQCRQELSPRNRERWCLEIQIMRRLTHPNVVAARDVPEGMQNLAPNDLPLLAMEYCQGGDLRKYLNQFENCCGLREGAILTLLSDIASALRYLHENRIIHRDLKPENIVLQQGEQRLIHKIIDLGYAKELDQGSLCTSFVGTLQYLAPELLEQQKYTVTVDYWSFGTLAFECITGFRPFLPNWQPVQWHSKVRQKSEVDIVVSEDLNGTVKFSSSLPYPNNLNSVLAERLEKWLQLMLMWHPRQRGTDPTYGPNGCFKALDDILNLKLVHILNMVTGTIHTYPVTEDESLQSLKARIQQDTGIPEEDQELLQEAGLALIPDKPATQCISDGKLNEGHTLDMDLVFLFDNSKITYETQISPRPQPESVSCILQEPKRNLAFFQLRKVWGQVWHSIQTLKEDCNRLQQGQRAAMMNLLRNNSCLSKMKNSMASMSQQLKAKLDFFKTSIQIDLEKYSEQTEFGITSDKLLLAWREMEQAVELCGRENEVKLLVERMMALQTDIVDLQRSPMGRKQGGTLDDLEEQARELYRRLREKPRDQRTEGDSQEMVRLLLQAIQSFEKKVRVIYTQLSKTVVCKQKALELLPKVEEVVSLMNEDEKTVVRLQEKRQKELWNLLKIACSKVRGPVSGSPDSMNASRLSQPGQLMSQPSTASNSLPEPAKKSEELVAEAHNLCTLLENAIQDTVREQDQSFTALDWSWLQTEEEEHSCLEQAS", "test": "Inhibition of IKKbeta in human U2OS cells assessed as decrease in TNFalpha induced p65 phosphorylation at ser536 residues at 100 uM preincubated for 1 hr followed by TNFalpha stimulation for 30 mins by Western blot analysis", "type": "cell-based", "conditions": "0.5 h; call rule not given here", "outline": "(§1)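 U2OS cells were grown in McCoy's 5A medium at 37 °C under 5% CO2 and made quiescent by 24 h serum deprivation. They were then pretreated with compound before agonist stimulation in serum-free medium. Phospho-p100, IκBα levels and phospho-p65 (Ser536) were assessed by Western blot.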"}, "[2]": {"biological_target": "T1, Inhibitor of nuclear factor kappa-B kinase subunit beta", "test": "Inhibition of recombinant full length human IKKbeta expressed in baculovirus infected sf9 insect cells using biotinylated IkBalpha as substrate after 60 mins by DELFIA", "outline": "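Recombinant IKKβ (37 nM) was incubated with biotinylated IκB-α (Ser32) peptide (0.375 μM) and 40 μM ATP in Tris-HCl pH 7.5 with MgCl2, EDTA, DTT and BSA for 60 min at 30 °C. The reaction was quenched with EDTA and captured on streptavidin. Detection used anti-phospho-IκBα (Ser32/36) mAb plus Eu-anti-mouse IgG, read by time-resolved fluorescence (340/615 nm). Apparent Ki was obtained via Cheng–Prusoff, n=3.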"}, "[3]": {"biological_target": "Serine/threonine-protein kinase Chk2 (Homo sapiens) (UniProt O96017)", "sequence (O96017 whole entry)": "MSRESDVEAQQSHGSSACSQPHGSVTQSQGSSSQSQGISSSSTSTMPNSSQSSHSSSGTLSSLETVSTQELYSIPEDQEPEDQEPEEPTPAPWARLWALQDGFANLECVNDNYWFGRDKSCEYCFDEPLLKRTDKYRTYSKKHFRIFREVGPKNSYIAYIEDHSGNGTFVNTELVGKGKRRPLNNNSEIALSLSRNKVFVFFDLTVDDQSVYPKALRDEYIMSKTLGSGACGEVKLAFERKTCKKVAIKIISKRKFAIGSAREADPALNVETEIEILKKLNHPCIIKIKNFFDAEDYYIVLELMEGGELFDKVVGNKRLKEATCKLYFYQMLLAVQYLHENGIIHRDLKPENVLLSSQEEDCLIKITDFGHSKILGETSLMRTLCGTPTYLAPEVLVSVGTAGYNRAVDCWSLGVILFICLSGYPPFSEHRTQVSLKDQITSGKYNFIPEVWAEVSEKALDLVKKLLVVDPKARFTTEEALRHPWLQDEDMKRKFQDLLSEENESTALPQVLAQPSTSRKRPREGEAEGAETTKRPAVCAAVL", "test": "Inhibition of N-terminal GST and C-terminal His6 tagged recombinant human CHK2 expressed in Escherichia coli cells at 10 uM relative to control", "outline": "(§2)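 Outsourced commercial kinase panel run at a single concentration, with duplicate assay points.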"}, "[4]": {"biological_target": "Dual specificity mitogen-activated protein kinase kinase 1 (Homo sapiens) (UniProt Q02750)", "sequence (Q02750 whole entry)": "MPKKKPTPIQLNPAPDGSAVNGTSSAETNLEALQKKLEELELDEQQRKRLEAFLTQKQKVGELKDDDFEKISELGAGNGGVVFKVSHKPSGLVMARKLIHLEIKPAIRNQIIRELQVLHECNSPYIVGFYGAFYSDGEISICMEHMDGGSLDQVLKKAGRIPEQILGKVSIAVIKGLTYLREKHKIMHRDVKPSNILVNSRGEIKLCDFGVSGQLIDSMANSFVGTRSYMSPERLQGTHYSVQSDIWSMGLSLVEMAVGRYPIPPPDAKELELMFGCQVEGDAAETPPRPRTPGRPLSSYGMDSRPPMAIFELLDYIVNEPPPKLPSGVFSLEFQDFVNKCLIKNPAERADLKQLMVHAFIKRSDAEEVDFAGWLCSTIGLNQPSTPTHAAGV", "test": "Inhibition of N-terminal GST tagged/C-terminal His6-tagged recombinant full length human Mek1 expressed in Escherichia coli cells at 10 uM relative to control", "outline": "as §2"}, "[5]": {"biological_target": "T2, Aurora kinase A (Homo sapiens) (UniProt O14965)", "T2 sequence (whole entry)": "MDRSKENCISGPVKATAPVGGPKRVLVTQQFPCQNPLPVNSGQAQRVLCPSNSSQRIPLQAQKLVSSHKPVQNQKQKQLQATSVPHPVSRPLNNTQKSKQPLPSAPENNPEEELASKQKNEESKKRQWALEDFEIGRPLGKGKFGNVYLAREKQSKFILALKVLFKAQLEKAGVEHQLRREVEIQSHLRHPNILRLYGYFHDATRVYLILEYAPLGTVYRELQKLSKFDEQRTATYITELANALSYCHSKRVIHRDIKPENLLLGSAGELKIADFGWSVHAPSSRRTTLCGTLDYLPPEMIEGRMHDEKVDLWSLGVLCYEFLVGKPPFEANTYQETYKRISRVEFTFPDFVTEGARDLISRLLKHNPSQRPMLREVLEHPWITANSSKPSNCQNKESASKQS", "test": "Inhibition of N-terminal His6 tagged recombinant human full length Aurora A expressed in Sf21 cells at 10 uM relative to control", "outline": "as §2"}, "[6]": {"biological_target": "Calcium/calmodulin-dependent protein kinase type 1 (Homo sapiens) (UniProt Q14012)", "sequence (Q14012 whole entry, looked up)": "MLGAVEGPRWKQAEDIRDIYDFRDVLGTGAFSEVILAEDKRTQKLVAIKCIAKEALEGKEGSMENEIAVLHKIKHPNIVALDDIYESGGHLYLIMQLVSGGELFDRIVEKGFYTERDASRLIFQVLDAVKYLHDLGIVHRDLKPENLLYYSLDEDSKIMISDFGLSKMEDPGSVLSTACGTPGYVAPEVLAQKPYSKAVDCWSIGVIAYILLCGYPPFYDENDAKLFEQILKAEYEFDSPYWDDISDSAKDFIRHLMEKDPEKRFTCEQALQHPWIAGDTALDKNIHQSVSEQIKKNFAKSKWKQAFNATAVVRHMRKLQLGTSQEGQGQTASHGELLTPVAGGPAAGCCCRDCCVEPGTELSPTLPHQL", "test": "Inhibition of N-terminal GST tagged recombinant human CaMK1 (2 end residues) expressed in Escherichia coli cells at 10 uM relative to control", "outline": "as §2"}, "[7]": {"biological_target": "T3, Inhibitor of nuclear factor kappa-B kinase subunit alpha (Homo sapiens) (UniProt O15111)", "T3 sequence (whole entry)": "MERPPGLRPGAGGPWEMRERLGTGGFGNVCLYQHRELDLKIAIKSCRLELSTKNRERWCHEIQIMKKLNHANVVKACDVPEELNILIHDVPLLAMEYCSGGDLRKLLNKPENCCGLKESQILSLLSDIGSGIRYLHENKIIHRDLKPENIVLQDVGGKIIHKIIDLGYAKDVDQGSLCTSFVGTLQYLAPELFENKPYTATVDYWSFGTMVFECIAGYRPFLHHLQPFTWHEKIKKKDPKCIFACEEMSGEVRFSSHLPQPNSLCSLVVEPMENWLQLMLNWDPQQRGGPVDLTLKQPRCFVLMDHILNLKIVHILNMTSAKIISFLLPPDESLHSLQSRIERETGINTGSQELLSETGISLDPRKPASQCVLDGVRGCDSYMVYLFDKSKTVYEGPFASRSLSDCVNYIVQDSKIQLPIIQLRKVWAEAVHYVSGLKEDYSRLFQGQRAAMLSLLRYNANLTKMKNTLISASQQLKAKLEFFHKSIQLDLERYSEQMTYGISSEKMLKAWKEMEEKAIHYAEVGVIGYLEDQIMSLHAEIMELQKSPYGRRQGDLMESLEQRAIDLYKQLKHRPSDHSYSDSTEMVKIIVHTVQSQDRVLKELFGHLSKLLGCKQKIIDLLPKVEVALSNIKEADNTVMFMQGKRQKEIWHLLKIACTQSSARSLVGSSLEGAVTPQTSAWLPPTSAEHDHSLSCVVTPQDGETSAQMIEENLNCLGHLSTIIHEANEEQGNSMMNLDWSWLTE", "test": "(§3) Inhibition of IKKalpha in human U2OS cells assessed as decrease in FCS induced p100 phosphorylation at ser866/870 residues preincubated for 1 hr followed by FCS stimulation for 4 hrs by Western blot analysis", "type": "cell-based", "outline": "as §1"}, "[8]": {"biological_target": "T4, Inhibitor of nuclear factor kappa-B kinase subunit alpha (Homo sapiens, UniProt O15111)", "T4 sequence (O15111 whole entry)": "T3 sequence (whole entry)", "test": "as §3", "type": "cell-based", "outline": "as §1"}, "[9]": {"biological_target": "Glycogen synthase kinase-3 beta (Homo sapiens) (UniProt P49841)", "sequence (P49841 whole entry, looked up)": "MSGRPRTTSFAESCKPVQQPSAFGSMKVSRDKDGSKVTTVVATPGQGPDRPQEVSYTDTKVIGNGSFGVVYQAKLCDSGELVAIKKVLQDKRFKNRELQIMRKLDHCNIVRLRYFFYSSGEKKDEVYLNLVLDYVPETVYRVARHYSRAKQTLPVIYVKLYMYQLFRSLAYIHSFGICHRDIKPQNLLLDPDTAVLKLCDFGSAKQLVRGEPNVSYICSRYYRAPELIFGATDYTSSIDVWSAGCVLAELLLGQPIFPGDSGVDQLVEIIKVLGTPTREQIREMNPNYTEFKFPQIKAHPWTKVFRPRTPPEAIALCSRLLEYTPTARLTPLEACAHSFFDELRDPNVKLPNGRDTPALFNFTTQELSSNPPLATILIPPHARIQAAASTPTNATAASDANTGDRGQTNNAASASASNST", "test": "Inhibition of human N-terminal GST-tagged GSK3beta at 10 uM relative to control", "outline": "as §2"}, "[10]": {"biological_target": "T1, Inhibitor of nuclear factor kappa-B kinase subunit beta", "test": "Inhibition of IKKbeta in human U2OS cells assessed as TNFalpha induced IkBalpha degradation at 100 uM preincubated for 1 hr followed by TNFalpha stimulation for 30 mins by Western blot analysis", "type": "cell-based", "conditions": "0.5 h", "outline": "as §1"}},
  "data": [
    {"compound": "N#Cc1c[nH]c2nc(N)nc(-c3ccc(S(N)(=O)=O)cc3)c12", "values": [
      {"measurement": "inhibition (INH)", "setting": "[1]", "value": "Active"},
      {"measurement": "Ki", "setting": "[2]", "value": 1, "unit": "µM"},
      {"measurement": "inhibition", "setting": "[3]", "value": "> 80", "unit": "%"},
      {"measurement": "inhibition", "setting": "[4]", "value": "> 80", "unit": "%"},
      {"measurement": "inhibition", "setting": "[5]", "value": "> 80", "unit": "%"},
      {"measurement": "inhibition", "setting": "[6]", "value": "> 80", "unit": "%"},
      {"measurement": "inhibition", "setting": "[7]", "value": "Dose-dependent effect"},
      {"measurement": "IC50", "setting": "[8]", "value": "5.8 to 8.8", "unit": "µM"},
      {"measurement": "inhibition", "setting": "[9]", "value": "> 80", "unit": "%"},
      {"measurement": "inhibition (INH)", "setting": "[10]", "value": "Active"}
    ]}
  ]
}
